Test results taken from ChEMBL document CHEMBL1140888, “Synthesis, trypanocidal activity and docking studies of novel quinoxaline-N-acylhydrazones, designed as cruzain inhibitors candidates” (Bioorg Med Chem, 2009).

What was measured:
Trypanosoma cruzi [1] = test: Antitrypanosomal activity against Trypanosoma cruzi Tulahuen 2 at 25 uM relative to nifurtimox; type: functional; conditions: read-out: GI
Summary of the method: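 Epimastigotes of Tulahuen 2 strain exposed to 25 µM compound, up to 1% DMSO. A600 read right after inoculation (day 0) and at day 5. %inhibition = {1 − [(Ap − A0p)/(Ac − A0c)]} × 100 against drug-free control. Means of three independent experiments; nifurtimox as reference drug.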

J774 [2] = test: Cytotoxicity against mouse J774 cells after 48 hrs by MTT assay; type: cell-based; conditions: J774, 48 h
Summary of the method: (§1)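 J-774 macrophages seeded at 100.000 cells/well in RPMI 1640 with 20% heat-inactivated FCS, attached 48 h at 37 °C, 5% CO2. Exposed to 100, 200 or 400 µM for 48 h, washed with PBS, then MTT 0.4 mg/mL for 3 h at 37 °C. Formazan dissolved in DMSO, OD595 read. %cytotoxicity corrected for compound-in-medium blanks; triplicate wells, six growth controls.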

J774 [3] = test: Cytotoxicity against mouse J774 cells at 400 uM after 48 hrs by MTT assay; type: cell-based; conditions: j774, 48 h; summary of the method: as §1
Trypanosoma cruzi [4] = test: Antitrypanosomal activity against Trypanosoma cruzi Tulahuen 2; type: functional, organism-based
Summary of the method: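 Epimastigotes of T. cruzi Tulahuen 2 grown with compound, up to 1% DMSO tolerated. Growth followed as absorbance at 600 nm at day 0 and day 5. Percent inhibition taken relative to drug-free control. IC50 determined only for compounds giving >80% inhibition at 25 µM. Means of three independent experiments; nifurtimox reference.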

[5] = Selectivity index, ratio of IC50 for mouse J774 cells to IC50 for Trypanosoma cruzi Tulahuen 2; type: toxicity, cell-based; conditions: J774 cells (versus Trypanosoma cruzi Tulahuen 2), read-out: Ratio IC50

With O=C(N/N=C/c1cccc(Cl)c1)c1nc2ccccc2nc1-c1ccccc1 as the molecule, how does the inhibition of growth at 25 µM (Trypanosoma cruzi [1]) read?
The inhibition of growth at 25 µM was 47%.

For O=C(N/N=C/c1ccccn1)c1nc2ccccc2nc1-c1ccccc1, which inhibition of growth at 25 µM (Trypanosoma cruzi [1]) is on record?
The inhibition of growth at 25 µM was 0%.

Which inhibition of growth at 25 µM (Trypanosoma cruzi [1]) does the source give for CC(C)c1ccc(/C=N/NC(=O)c2nc3ccccc3nc2-c2ccccc2)cc1 here?
Its inhibition of growth at 25 µM is 36%.

For O=C(N/N=C/c1ccccc1)c1nc2ccccc2nc1-c1ccccc1, which inhibition of growth at 25 µM (Trypanosoma cruzi [1]) is on record?
The inhibition of growth at 25 µM was 3%.

What does the source list for Cc1nc2ccccc2nc1C(=O)N/N=C/c1ccccc1O?
IC50 (J774 [2]): > 400 µM; Activity (J774 [3]): 12%; inhibition of growth at 25 µM (Trypanosoma cruzi [1]): 81%; IC50 (Trypanosoma cruzi [4]): 20 µM; selectivity ratio [5]: > 20

Which inhibition of growth at 25 µM (Trypanosoma cruzi [1]) does the source give for CN(C)c1ccc(/C=N/NC(=O)c2nc3ccccc3nc2-c2ccccc2)cc1 here?
The inhibition of growth at 25 µM was 29%.

Which IC50 (J774 [2]) does the source give for CC(=O)N1CCN(c2ccc(OCC3COC(Cn4ccnc4)(c4ccc(Cl)cc4Cl)O3)cc2)CC1 (centres undefined) [KETOCONAZOLE] here?
The IC50 was less than 50 µM.

What about the Activity (J774 [3]) of the same molecule?
The Activity was 100%.

What about the selectivity ratio [5] of the same molecule?
The selectivity ratio was less than 5.

For O=C(N/N=C/c1ccc(Br)cc1)c1nc2ccccc2nc1-c1ccccc1, which inhibition of growth at 25 µM (Trypanosoma cruzi [1]) is on record?
Its inhibition of growth at 25 µM is 40%.

Which inhibition of growth at 25 µM (Trypanosoma cruzi [1]) does the source give for O=C(N/N=C/c1ccco1)c1nc2ccccc2nc1-c1ccccc1 here?
Its inhibition of growth at 25 µM is 0%.

Which inhibition of growth at 25 µM (Trypanosoma cruzi [1]) does the source give for O=C(N/N=C/c1ccccc1Cl)c1nc2ccccc2nc1-c1ccccc1 here?
The inhibition of growth at 25 µM was 35%.

With O=C(N/N=C/c1ccccc1O)c1nc2ccccc2nc1-c1ccccc1 as the molecule, how does the IC50 (J774 [2]) read?
The IC50 was greater than 400 µM.

What about the Activity (J774 [3]) of the same molecule?
The Activity was 14%.

What about the inhibition of growth at 25 µM (Trypanosoma cruzi [1]) of the same molecule?
Its inhibition of growth at 25 µM is 96%.

And the IC50 (Trypanosoma cruzi [4])?
Its IC50 is 15.9 µM.

And the selectivity ratio [5]?
Its selectivity ratio is greater than 25.2.

Which inhibition of growth at 25 µM (Trypanosoma cruzi [1]) does the source give for O=C(N/N=C/c1ccc(Cl)cc1)c1nc2ccccc2nc1-c1ccccc1 here?
The inhibition of growth at 25 µM was 53%.

With O=C(N/N=C/c1ccc([N+](=O)[O-])cc1)c1nc2ccccc2nc1-c1ccccc1 as the molecule, how does the inhibition of growth at 25 µM (Trypanosoma cruzi [1]) read?
Its inhibition of growth at 25 µM is 19%.

With O=C(N/N=C/c1ccc(O)cc1)c1nc2ccccc2nc1-c1ccccc1 as the molecule, how does the inhibition of growth at 25 µM (Trypanosoma cruzi [1]) read?
Its inhibition of growth at 25 µM is 27%.

With O=C(N/N=C/c1ccncc1)c1nc2ccccc2nc1-c1ccccc1 as the molecule, how does the inhibition of growth at 25 µM (Trypanosoma cruzi [1]) read?
The inhibition of growth at 25 µM was 0%.

Which inhibition of growth at 25 µM (Trypanosoma cruzi [1]) does the source give for O=C(N/N=C/c1ccc(F)cc1)c1nc2ccccc2nc1-c1ccccc1 here?
Its inhibition of growth at 25 µM is 22%.

Which results are given for CN(C/C=C/C#CC(C)(C)C)Cc1cccc2ccccc12 [TERBINAFINE]?
IC50 (J774 [2]): 88 µM; Activity (J774 [3]): 100%; selectivity ratio [5]: 5.1
